A selection: hits, their analogues and other compounds. The true share with any hit is near 2.7%.
SIAE primary: human SIAE inhibition, primary screen; 0.69% of 370,000 active; inhibition, % at 9.66 µM; AID 1053197; Q9HAT2; SIAE FP-Rh probe binding, fluorescence polarization;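 active = inhibition above a cutoff: mean of compounds within the control limits plus 3 SD of those, cut at about 17% in these data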;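 also: 0% = plate median of compound wells and 100% = probe without SIAE protein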
Target sequence (Q9HAT2 whole entry, looked up): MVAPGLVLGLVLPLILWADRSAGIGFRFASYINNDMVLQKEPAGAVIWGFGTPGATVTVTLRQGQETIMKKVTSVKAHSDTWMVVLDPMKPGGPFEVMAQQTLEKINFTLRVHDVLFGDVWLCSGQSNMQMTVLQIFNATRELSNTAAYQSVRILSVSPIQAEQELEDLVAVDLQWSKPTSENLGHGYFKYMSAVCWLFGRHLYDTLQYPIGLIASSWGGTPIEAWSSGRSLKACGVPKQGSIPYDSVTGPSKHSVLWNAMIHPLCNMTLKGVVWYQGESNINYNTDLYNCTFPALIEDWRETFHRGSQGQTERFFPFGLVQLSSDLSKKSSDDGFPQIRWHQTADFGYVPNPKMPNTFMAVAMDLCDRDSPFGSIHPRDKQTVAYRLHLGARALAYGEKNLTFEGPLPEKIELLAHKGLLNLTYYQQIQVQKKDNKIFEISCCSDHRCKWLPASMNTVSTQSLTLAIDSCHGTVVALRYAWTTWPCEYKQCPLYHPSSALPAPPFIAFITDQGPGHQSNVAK
TCR CD3 inh: inhibitors of human TCR-CD3 interaction; TAMRA-labeled TCR probe fluorescence, biochemical; 0.37% of 360,000 active; AID 651800; inhibition, % at 9.4 µM; in the data active = inhibition above about 19%;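 also: recombinant mutant TCR 2C K166C tagged with TAMRA read by polarization; 0% = receptor in buffer alone and 100% = receptor with positive control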
HTRA1 inhibitor: inhibitors of human serine peptidase HTRA1. Q92743. recombinant HTRA1, FP-rhodamine activity-based probe, fluorescence polarization. inhibition, % at 5.96 µM. 0.5% of 340,000 active. AID 504803; in the data active = inhibition above about 36%;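 also: 0% = enzyme with DMSO and 100% = wells lacking enzyme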
PRMT1 FP inh: inhibitors of human PRMT1 | 1.3% of 370,000 active | recombinant PRMT1, activity-based probe fluorescence polarization | inhibition, % at 2.79 µM | Q99873 | AID 652257;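 active = inhibition above about 21% made by adding two undisclosed values, limit read from the data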
ABHD4 inh: inhibitors of mouse ABHD4 | Q8VD66 | purified mABHD4, FP-Rh probe fluorescence polarization | inhibition, % at 8.92 µM | 0.54% of 370,000 active;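 active = inhibition exceeding the mean over every tested compound plus 3 SD, cut at about 30% in these data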;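 also: 0% = plate median of compound wells and 100% = S159A mutant with DMSO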
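Test system: mABHD4 protein; Read-out basis: % inhibition; Incubation: 45 min + 60 min at 25 °C; Repeats: single replicate; Technique: fluorescence polarization with parallel and perpendicular emission, 525/598 nm; Compound: 8.92 µM, single dose; Benchmarks: full inhibition S159A mutant plus DMSO, zero as sample-well median.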
The depositor's hits bear a star.

For CC(=O)ON=C1C=CC(=C(C#N)c2ccccc2)C=C1 the results were SIAE primary -29, TCR CD3 inh -2, PRMT1 FP inh 24* and ABHD4 inh 4.
Screening CCc1ccccc1NC(=O)CN(C)Cc1c(O)ccc2ccccc12 returned SIAE primary -3, TCR CD3 inh 4, HTRA1 inhibitor 1, PRMT1 FP inh 23* and ABHD4 inh 1.
CCC(C)(C)n1nnnc1C(c1ccc(O)c(OC)c1)N1CCc2ccccc2C1 (centres undefined) was read as SIAE primary 2, TCR CD3 inh -2, HTRA1 inhibitor 1, PRMT1 FP inh 23* and ABHD4 inh 0.
Screening C/C(CC(=O)Nc1ccc(Cl)c(C(F)(F)F)c1)=N\NC(=O)c1cc2ccccc2cc1O returned SIAE primary 40*, TCR CD3 inh -4, HTRA1 inhibitor 22, PRMT1 FP inh 3 and ABHD4 inh 14.
Cc1cc(Cl)cc2sc(=S)[nH]c12 was read as SIAE primary 6, TCR CD3 inh 4, HTRA1 inhibitor 2, PRMT1 FP inh 22* and ABHD4 inh -2.
`O=C(C=Cc1ccc(O)c(O)c1)NCC(=O)NC(Cc1ccccc1)C(=O)O` (centres undefined) gave SIAE primary 2, TCR CD3 inh 0, PRMT1 FP inh 3 and ABHD4 inh 10.
COC[C@H](NS(=O)(=O)c1ccc(Br)cc1F)[C@@H](O)c1ccccc1 was read as SIAE primary -1, TCR CD3 inh -6, HTRA1 inhibitor 7, PRMT1 FP inh -1 and ABHD4 inh 1.
Cc1cc2ccccc2n1CCNC(=O)C1CCCC1 was read as SIAE primary 8, TCR CD3 inh -2, HTRA1 inhibitor 25, PRMT1 FP inh 14 and ABHD4 inh -2.
`C[C@H]1[C@@H](N)CC[C@@]23CCCN2C(=O)CCC[C@@H]13` gave SIAE primary 3, PRMT1 FP inh 4 and ABHD4 inh 0.
Cc1ccccc1N=Cc1ccc[nH]1 was read as SIAE primary 0, TCR CD3 inh -10, HTRA1 inhibitor 1, PRMT1 FP inh -3 and ABHD4 inh -5.
CCOC(=O)C1=C(C)Nc2nc(SCC)nn2C1c1ccc(OC)cc1 (centres undefined) was read as SIAE primary 0, TCR CD3 inh 5, HTRA1 inhibitor 1, PRMT1 FP inh -1 and ABHD4 inh 6.
COC(=O)Nc1ccc(SCC(=O)c2cccc([N+](=O)[O-])c2)cc1 was read as SIAE primary 8, TCR CD3 inh -3, HTRA1 inhibitor -7, PRMT1 FP inh 69* and ABHD4 inh -12.
Screening COc1cc(OC)cc(-c2c(-c3cccs3)c3cc(Br)ccc3n2C)c1 returned SIAE primary -7, TCR CD3 inh 1, HTRA1 inhibitor -5, PRMT1 FP inh 25* and ABHD4 inh 7.
For O=C1c2nc3cc(-c4ccco4)[nH]n3c(=O)c2CN1C1CCCCC1 the results were SIAE primary 0, TCR CD3 inh -1, PRMT1 FP inh 23* and ABHD4 inh 28.
CC(C)c1csc(CN2CCC(CO)(Cc3cccc(F)c3)CC2)n1 was read as SIAE primary -1, TCR CD3 inh -2, HTRA1 inhibitor 0, PRMT1 FP inh 6 and ABHD4 inh -11.
For COc1cc(SC)ccc1C(=O)Nc1ccon1 the results were SIAE primary -7, TCR CD3 inh -1, HTRA1 inhibitor -8, PRMT1 FP inh 24* and ABHD4 inh -11.
O=C(O)C1CCN(S(=O)(=O)c2ccc(N3CCC(O)CC3)c([N+](=O)[O-])c2)CC1 was read as SIAE primary 2, TCR CD3 inh -2, HTRA1 inhibitor 6, PRMT1 FP inh 5 and ABHD4 inh 0.
Screening C[C@@H]1[C@@H](c2ccccc2)OC(O)([C@H](Cc2ccccc2)NC(=O)OC(C)(C)C)CN1C (some centres undefined) returned SIAE primary -3, PRMT1 FP inh 0 and ABHD4 inh 3.
For O=C(Cn1nc2ccccc2n1)N/N=C/c1cc(Cl)cc([N+](=O)[O-])c1O the results were SIAE primary 3, TCR CD3 inh 56*, HTRA1 inhibitor 15, PRMT1 FP inh 2 and ABHD4 inh 9.
`N[C@@H](C(=O)N[C@@H]1C(=O)N2C(C(=O)O)=C(Cl)CS[C@H]12)c1ccccc1` gave SIAE primary 3, TCR CD3 inh 14, HTRA1 inhibitor -5, PRMT1 FP inh 46* and ABHD4 inh 12.
`c1ccc(Cc2cnc(N3CCN(Cc4cccc(-c5ccsc5)n4)CC3)nc2)cc1` gave SIAE primary 2, TCR CD3 inh -2, PRMT1 FP inh -1 and ABHD4 inh -11.
Screening CNC(=O)COc1ccc(S(=O)(=O)N2CCCC2)cc1 returned SIAE primary 2, TCR CD3 inh -2, HTRA1 inhibitor -8, PRMT1 FP inh 2 and ABHD4 inh 1.
For CCOC(=O)C1=C(Cc2ccc(F)cc2)C(=O)c2ccccc2C1=O the results were SIAE primary -12, TCR CD3 inh -2, HTRA1 inhibitor 5, PRMT1 FP inh 79* and ABHD4 inh -12.
Screening O=C(Nc1ccccc1SC(=O)c1ccccc1)c1ccccc1 returned SIAE primary 3, TCR CD3 inh 3, HTRA1 inhibitor 4, PRMT1 FP inh 94* and ABHD4 inh -13.
O=C(NNc1nc2cc3c(cc2s1)OCO3)c1ccc(F)cc1 was read as SIAE primary 9, TCR CD3 inh -2, HTRA1 inhibitor 16, PRMT1 FP inh 23* and ABHD4 inh 23.
COc1cccc(C2=CC(=O)C[C@H](c3ccc(Cl)cc3)C2)c1 was read as SIAE primary -8, TCR CD3 inh 3, HTRA1 inhibitor -41, PRMT1 FP inh 4 and ABHD4 inh -17.
`CC(Oc1ccc2c(c1)oc(=O)c1ccccc12)C(=O)NC(Cc1c[nH]c2ccc(O)cc12)C(=O)O` (centres undefined) gave SIAE primary -4, TCR CD3 inh -7, HTRA1 inhibitor -6, PRMT1 FP inh 22* and ABHD4 inh 2.
COc1cccc(-c2csc(NC(=O)Oc3ccccc3)n2)c1 was read as SIAE primary 2, TCR CD3 inh 7, HTRA1 inhibitor -4, PRMT1 FP inh 3 and ABHD4 inh -2.
O=C1CCCC2=C1C(c1ccc(O)c(O)c1)c1c(ccc3ncccc13)N2 (centres undefined) was read as SIAE primary 1, TCR CD3 inh 16, PRMT1 FP inh 21* and ABHD4 inh 23.
`COc1ccc(S[C@]2(C(=O)N3CCN(c4ncccn4)CC3)CC(=O)N(P(=O)(OC)OC)[C@@H]2c2ccc(OC)cc2)cc1` gave SIAE primary -6, PRMT1 FP inh 12 and ABHD4 inh 3.

From PubChem
